Measured values collected from several papers.
PADI3: Protein-arginine deiminase type-3 (PADI3, Homo sapiens, UniProt Q9ULW8)
GAK: Cyclin-G-associated kinase (GAK, Homo sapiens, UniProt O14976)
Maoa: Amine oxidase [flavin-containing] A (Maoa, Rattus norvegicus, UniProt P21396)
RIPK1: Receptor-interacting serine/threonine-protein kinase 1 (RIPK1, Homo sapiens, UniProt Q13546)
KRAS G12C: GTPase KRas (KRAS, Homo sapiens, UniProt P01116, G12C)
AMY2: Pancreatic alpha-amylase (AMY2, Sus scrofa, UniProt P00690)

| SMILES | target | assay | conditions | quantity | result |
| --- | --- | --- | --- | --- | --- |
| N=C(CF)NCCC[C@H](NC(=O)c1ccccc1C(=O)O)c1nn[nH]n1 | PADI3 | enzyme activity, inhibitor | – | kinact/KI | 63.3 M⁻¹ s⁻¹ |
| FC(F)(F)c1cccc(Nc2ccnc3ccc(C(F)(F)F)cc23)c1 | GAK | thermal stability, DSF | 10 µM | ΔTm | 1.3 °C |
| CC/C(=N\NC(=O)NCc1cccc(O)c1)c1ccc(O)c(C)c1O | Fibroblast growth factor receptor 3 (FGFR3, Homo sapiens, UniProt P22607, K650E) | enzyme activity, inhibitor | 0.1 µM | inhibition | 1.3% |
| NCc1ccc(C(F)(F)F)cc1 | Maoa | enzyme activity, substrate | pH 7.5 | Km | 194 µM |
| O=C(O)CCC(=O)C(=O)O | Lysine-specific demethylase 4D (KDM4D, Homo sapiens, UniProt Q6B0I6) | enzyme activity, substrate | – | Km | 6.9 µM |
| Cc1ccc(C(=O)Nc2ccc(CN3CCN(C)CC3)c(C(F)(F)F)c2)cc1C#Cc1cnc2cccnn12 | RIPK1 | enzyme activity, inhibitor | 23.5 nM | remaining activity | 86% |
| COc1cc(Cl)c(C(=O)N[C@@H](CN[C@H]2CC[C@@H](N)CC2)Cc2ccc(C#N)cc2)cc1-c1ccc(CN[C@H](C)c2ccc(C)cc2)o1 | RIPK1 | enzyme activity, inhibitor | 1 µM | remaining activity | 96% |
| CCCOc1ccc(OC)c(F)c1C(=O)c1ccc(C(=O)N[C@@H]2CNC[C@H]2NC(=O)c2ccc3[nH]ncc3c2)cc1 | Serine/threonine-protein kinase MRCK beta (CDC42BPB, Homo sapiens, UniProt Q9Y5S2) | enzyme activity, inhibitor | 0.5 µM | remaining activity | 9% |
| C=CC(=O)N1CCN(c2cccc(-c3noc([C@@]4(C)CCCc5sc(N)c(C#N)c54)n3)c2)CC1 | KRAS G12C | cell-free assay, inhibitor | – | kinact | 8.33e-05 s⁻¹ |
| N=C(CCl)NCCC[C@H](NC(=O)c1ccccc1)c1nn[nH]n1 | PADI3 | enzyme activity, inhibitor | – | kinact/KI | 49.6 M⁻¹ s⁻¹ |
| C=CC(=O)Nc1ccc(-c2noc([C@@]3(C)CCCc4sc(N)c(C#N)c43)n2)cc1 | KRAS G12C | cell-free assay | – | kinact | 0.00011 s⁻¹ |
| Cc1ccc(C(=O)NCc2ccsc2)cc1C#Cc1cn(C(C)C)c2ncnc(N)c12 | RIPK1 | enzyme activity, inhibitor | 1 µM | activity vs control | 30% |
| N=C(CF)NCCC[C@H](NC(=O)c1ccccc1)c1nn[nH]n1 | PADI3 | enzyme activity, inhibitor | – | kinact/KI | 7.25 M⁻¹ s⁻¹ |
| CCCN(O)N=Nc1ccc(S(=O)(=O)Nc2cc(C)on2)cc1 | AMY2 | enzyme activity, inhibitor | 60 µg/mL | inhibition | 21.1% |
| CC(C)(C)n1nnc([C@H](CCCNC(=N)CF)NC(=O)c2ccc(-c3ccccc3)cc2)n1 | PADI3 | enzyme activity, inhibitor | – | kinact/KI | 11.7 M⁻¹ s⁻¹ |
| CN1CCC2(CC1)NC(=O)c1c(c3ccc(Cl)c(Cl)c3n1C)C2C#N (racemic) | Serine/threonine-protein kinase DCLK1 (DCLK1, Homo sapiens, UniProt O15075) | thermal stability, DSF | 10 µM | ΔTm | -0.1 °C |
| COc1cc(Nc2ccnc3cc(C#N)ccc23)cc(OC)c1OC | GAK | thermal stability, DSF | 10 µM | ΔTm | 5.3 °C |
| Nc1ncnc2occ(-c3ccc(NC(=O)Nc4cc(C(F)(F)F)ccc4F)cc3)c12 | Cyclin-dependent kinase 4, with cyclin D1 (CDK4, Homo sapiens, UniProt P11802) | cell-free assay, inhibitor | 20 µM | remaining signal | 17% |
| Cc1noc(NS(=O)(=O)c2ccc(N=NN(C)O)cc2)c1C | AMY2 | enzyme activity, inhibitor | 20 µg/mL | inhibition | 21.1% |
| CS(=O)(=O)c1cccc(Nc2ccnc3ccc(C(F)(F)F)cc23)c1 | GAK | thermal stability, DSF | 10 µM | ΔTm | 0.3 °C |
| CC(C)(C)n1nnc([C@H](CCCNC(=N)CF)NC(=O)c2ccccc2C(=O)O)n1 | PADI3 | enzyme activity, inhibitor | – | kinact/KI | 261 M⁻¹ s⁻¹ |

| SMILES | target | assay | conditions | quantity | result |
| --- | --- | --- | --- | --- | --- |
| COc1cc(Nc2ncnc3ccc(C(F)(F)F)cc23)cc(OC)c1 | GAK | thermal stability, DSF | 10 µM | ΔTm | 0.7 °C |
| Cc1noc(NS(=O)(=O)c2ccc(N=NN(O)c3ccccc3)cc2)c1C | AMY2 | enzyme activity, inhibitor | 240 µg/mL | inhibition | 63.2% |
| O=C1OC[C@H]2OC(O)[C@H](O)[C@@H](O)[C@@H]2OC(=O)c2cc(O)c(O)c(O)c2-c2c(O)c(O)c3oc(=O)c4c(c(O)c(O)c5oc(=O)c2c3c54)-c2c1cc(O)c(O)c2O (mixture of isomers) | Genome polyprotein, protease (Hepatitis C virus genotype 1b, UniProt Q9WMX2) | enzyme activity, inhibitor, fluorescence | – | IC90 | ~1000 nM |
| Fc1cccc(Nc2ccnc3ccc(C(F)(F)F)cc23)c1 | GAK | thermal stability, DSF | 10 µM | ΔTm | 4.3 °C |
| C=CC(=O)Nc1cccc(-c2noc([C@@]3(C)CCCc4sc(N)c(C#N)c43)n2)c1 | KRAS G12C | cell-free assay, inhibitor | – | kinact | 0.000306 s⁻¹ |
| COc1cc(Nc2ccnc3ccc(C(C)(C)C)cc23)cc(OC)c1OC | GAK | thermal stability, DSF | 10 µM | ΔTm | 5.2 °C |
| COc1cc(C=Cc2cc(-c3ccccc3)nc(O)n2)ccc1O | AMY2 | enzyme activity, inhibitor, absorbance | 5 µg/mL | inhibition | 76.3% |
| FC(F)(F)c1ccc2nccc(Nc3cccc(Br)c3)c2c1 | GAK | thermal stability, DSF | 10 µM | ΔTm | 3.8 °C |
| O=S(=O)(Nc1nccs1)c1ccc(N=NN(O)c2ccccc2)cc1 | AMY2 | enzyme activity, inhibitor | 60 µg/mL | inhibition | 15.8% |
| COc1cc(C=CC(=O)CC(c2ccc([N+](=O)[O-])cc2)n2ccnc2)ccc1O (centres unmarked) | AMY2 | enzyme activity, inhibitor, absorbance | 1.25 µg/mL | inhibition | 52.7% |
| Cc1cccc(N(O)N=Nc2ccc(S(=O)(=O)Nc3nccs3)cc2)c1 | AMY2 | enzyme activity, inhibitor | 60 µg/mL | inhibition | 21.1% |
| COc1cc2nccc(Nc3cccc(C(C)=O)c3)c2cc1OC | GAK | thermal stability, DSF | 10 µM | ΔTm | 1.3 °C |
| C[C@H]1O[C@H](O[C@H]2[C@H](O)[C@@H](O)[C@@H](O[C@H]3[C@H](O)[C@@H](O)C(O)O[C@@H]3CO)O[C@@H]2CO)[C@H](O)[C@@H](O)[C@@H]1N[C@H]1C=C(CO)[C@@H](O)[C@H](O)[C@H]1O (some centres unmarked) | AMY2 | enzyme activity, inhibitor | 10 µg/mL | inhibition | 23.1% |
| COc1cc(C=Cc2cc(-c3ccc(N(C)C)cc3)nc(O)n2)ccc1O | AMY2 | enzyme activity, inhibitor, absorbance | 5 µg/mL | inhibition | 72.4% |
| NC(=O)[C@H](CCCN=C(N)N)NC(=O)c1ccccc1 | PADI3 | enzyme activity, substrate | – | Km | 13900 µM |
| N=C(CF)NCCC[C@H](NC(=O)c1ccc(-c2ccccc2)cc1)c1nn[nH]n1 | PADI3 | enzyme activity, inhibitor | – | kinact/KI | 5.08 M⁻¹ s⁻¹ |
| Cc1cc(NS(=O)(=O)c2ccc(N=NN(C)O)cc2)no1 | AMY2 | enzyme activity, inhibitor | 20 µg/mL | inhibition | 10.5% |
| NCc1ccc(F)cc1 | Maoa | enzyme activity, substrate | pH 7.5 | Km | 174 µM |
| CCN(O)N=Nc1ccc(S(=O)(=O)Nc2cc(C)on2)cc1 | AMY2 | enzyme activity, inhibitor | 120 µg/mL | inhibition | 42.1% |
| C[C@@H]1CN(c2ccc3ncc(-c4ccc5[nH]nc(C6CC6)c5c4)n3n2)C[C@H](C)O1 | Cyclin-dependent kinase 19 (CDK19, Homo sapiens, UniProt Q9BWU1) | binding, competition with immobilised ligand | 50 nM | remaining binding | 90% |
